Reference: the array DNA melting data of Ke et al. (doi:10.1101/2024.01.08.574731)

What was measured:
[1] = melting temperature; fluorescence melt of hairpins on a sequencing array, two-state fit, raised by 9.35 °C to match UV melts; conditions: sodium 0.088 M
In short: (§1)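 Melting temperature and folding enthalpy were derived from bootstrapped two-state fits. The fitted temperatures were raised by 9.35 °C to agree with UV melts, and four replicates were combined by inverse variance. The underlying data were Cy3 fluorescence images of library hairpins, with annealed Cy3 and quencher oligos, on a sequenced MiSeq flow cell in 50 mM Na-HEPES pH 8.0, 25 mM NaCl, taken in 2.5 °C steps up to 60 °C, normalised to pre-quench Cy3 and to control constructs.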

[2] = folding enthalpy; higher = less favourable; fluorescence melt of hairpins on a sequencing array, two-state fit; conditions: sodium 0.088 M
In short: as §1

Row | Sequence | Tm [1] [°C] | folding enthalpy [2] [kcal/mol]
1 | GATCCAGTTGTGGATC ((((((....)))))) | 50.4 | -38.6
2 | GGTCCAGGAAACTGGGCC ((.((((....)))).)) | 60.2 | -43.4
3 | GATCCGAGGCCGGATC ((((((....)))))) | 56.4 | -45.5
4 | GAGTTTGGAAACAAGCTC (((.(((....))).))) | 44.5 | -34.8
5 | GTGTAAGGAAACTTATAC ((.((((....)))).)) | 33.8 | -19.6
6 | CGCGGAGCTTTCCGCG ((((((....)))))) | 68.2 | -20.8
7 | GGAACCGAAAGGTTGTCC ((((((....)))..))) | 36.1 | -11.5
8 | GTATCCGAAAGGATTAC ((((((....))).))) | 41 | -13.7
9 | GTCCATGGAAACATGGAC (((((((....))))))) | 63.6 | -41.8
10 | GTGGTCGCGAAAGCGCAC (((..(((....)))))) | 44.9 | -12.4
11 | GCAGGACGAAAGTCTTGC (((.(((....))).))) | 58.5 | -41.5
12 | GGGAGCGAAAGCTAACCC ((((((....)))..))) | 45 | -16.1
13 | GAGTCGGGAAACCAACTC ((((.((....)).)))) | 38.9 | -30.7
14 | GTCTAGCGAAAGCTTGAC (((.(((....))).))) | 54.2 | -28.7
15 | GGTTAGCGAAAGCTACC (((.(((....)))))) | 53.3 | -17.2
16 | GGCCCCGAAAGGGTCGCC ((((((....)))..))) | 55.5 | -16.1
17 | GATCCCTCGGGGATC ((((((...)))))) | 62.9 | -34.5
18 | GTAAAGACGAAAGTCTAC (((..(((....)))))) | 29.8 | -11.6
19 | GGTCGCGAAAGCGGCACC ((((((....)))..))) | 52.8 | -9.3
20 | GTGGCAGGAAACTACCAC ((((.((....)).)))) | 44.6 | -34.2
21 | GCAGGTCGAAAGACTGC (((.(((....)))))) | 55.9 | -29.8
22 | GATCGGTATTCCGATC ((((((....)))))) | 58.4 | -42
23 | GGTCGAGGAAACTCGATC (.(((((....))))).) | 52.2 | -30.7

Row | Sequence | Tm [1] [°C] | folding enthalpy [2] [kcal/mol]
24 | GCGCAAGGAAACTCGCGC ((((.((....)).)))) | 54.6 | -36.1
25 | GTGGACGGAAACGTCCGC (.(((((....))))).) | 62 | -18.4
26 | GTATCCGAAAGGATGTAC ((((((....)))..))) | 36.7 | -11.5
27 | GGAAACGAAAGTTCGTCC ((((((....)))..))) | 24.8 | -13
28 | GCATTTGGAAACAAATGC (((((((....))))))) | 60 | -46.7
29 | GATCCGCTTTCGGATC ((((((....)))))) | 57.8 | -40.4
30 | GTCCTGGGAAACCAGAAC ((.((((....)))).)) | 35.5 | -19.7
31 | GTCGATCGAAAGATTGAC (((.(((....))).))) | 53.6 | -51.8
32 | GCGCAGCGAAAGCTTTGC ((..(((....)))..)) | 38.8 | -6.59
33 | GATCATCGCATGATC ((((((...)))))) | 49.6 | -31.4
34 | GATCCCGTAGGGGATC ((((((....)))))) | 62.9 | -23.4
35 | GTTGAACGAAAGTTAAAC (((.(((....))).))) | 41.2 | -26.9
36 | GATCCATGGATGGATC ((((((....)))))) | 53 | -39.1
37 | GATCACCGCGGTGATC ((((((....)))))) | 67.2 | -44.1
38 | GCGATACGTCGC ((((....)))) | 54.4 | -30.6
39 | GAGCCCGAAAGGGTTCTC ((((((....)))..))) | 66.9 | -19.9
40 | GATCATCCTTATGATC ((((((....)))))) | 46.3 | -37
41 | GATCTATCTTTAGATC ((((((....)))))) | 43.1 | -24.1
42 | GCTTTGCGAAAGCGCAGC (((..((....))..))) | 38.7 | -11.8
43 | GACTGCCCGAAAGGGGTC (((..(((....)))))) | 35.6 | -9.57
44 | GCGTTGTTACGC ((((....)))) | 54.3 | -23.2
45 | GATCAGTCGGCTGATC ((((((....)))))) | 51.5 | -46.8
46 | GGCTACGGAAACGTGGCC (((.(((....))).))) | 60.1 | -47.4

Row | Sequence | Tm [1] [°C] | folding enthalpy [2] [kcal/mol]
47 | GCGTCTGCACGC ((((....)))) | 52.5 | -17.6
48 | GTGTGCGGAAACGCATAC ((.((((....)))).)) | 54.6 | -37
49 | GATCCATGATGGATC ((((((...)))))) | 49.6 | -34.2
50 | GACCGCACGAAAGTGGTC (((..(((....)))))) | 47 | -21.1
51 | GGCGTCGCGAAAGCGGCC (((..(((....)))))) | 58.7 | -13
52 | GCACAGCGAAAGCAGCGC ((.(.((....)).).)) | 53.6 | -19.4
53 | GCTAAAGGAAACTTTGGC ((.((((....)))).)) | 41.1 | -30.4
54 | GGCTCCGAAAGGAGAGCC ((((((....)))..))) | 55.6 | -20.7
55 | GATCACTCGGGTGATC ((((((....)))))) | 57.6 | -37.4
56 | GATCAAAATTTGATC ((((((...)))))) | 39.3 | -26.4
57 | GCGATGCGAAAGCACGC (((.(((....)))))) | 68.4 | -23.4
58 | GGCATTCGAAAGAAGCC (((.(((....)))))) | 48.5 | -25
59 | GATCGGTGGACCGATC ((((((....)))))) | 57.2 | -31.7
60 | GCGTGGGGAAACCCACAC (.(((((....))))).) | 46.9 | -11.6
61 | GGTATAGGAAACTATACC (((((((....))))))) | 52.1 | -42.4
62 | GGGACGGGAAACCATCCC ((((.((....)).)))) | 44.7 | -31.6
63 | GCGGCCGAAAGGCTACGC ((((((....)))..))) | 61.1 | -19.6
64 | GCCTGACCGAAAGGTGGC (((..(((....)))))) | 51.2 | -23.4
65 | GGTAGTGGAAACATTGCC ((.(.((....)).).)) | 28.5 | -17.1
66 | GAAAACCGAAAGGTATTC (((.(((....))).))) | 37.5 | -23.5
67 | GGTATCGAAAGATAGACC ((((((....)))..))) | 30.6 | -17
68 | GATCAAGGATTGATC ((((((...)))))) | 49.8 | -38.8
69 | GATCGCCAATGCGATC ((((((....)))))) | 65.3 | -38.1

Row | Sequence | Tm [1] [°C] | folding enthalpy [2] [kcal/mol]
70 | GCCGGTCCGAAAGGAGGC (((..(((....)))))) | 48 | -21.9
71 | GTAGACGAAAGTCTCTAC ((((((....)))..))) | 34.9 | -11.6
72 | GGGGCCGAAAGGCGACCC ((((((....)))..))) | 55.9 | -15.9
73 | GCGTGCCGACGC ((((....)))) | 60.1 | -19.3
74 | GAAGAGGGAAACCCCTTC ((((.((....)).)))) | 35.7 | -21.2
75 | GCCTGTTCGAAAGAAGGC (((..(((....)))))) | 38.8 | -25.6
76 | CGTGCGGAAACGCACACG ((((((....)))..))) | 43.9 | -8.09
77 | GGAACTGGAAACAGTCCC ((.((((....)))).)) | 40 | -25.4
78 | GATATGACGAAAGTCATC (((..(((....)))))) | 33.3 | -10.7
79 | GTTGCCGGAAACGGTAAC (((.(((....))).))) | 54.4 | -33.3
80 | GTAGTCGAAAGACAATAC ((((((....)))..))) | 28.3 | -15.2
81 | GTTGGAGGAAACTTCAGC (.((.((....)).)).) | 30.5 | -12.7
82 | GTGGACGAAAGTCAACAC ((((((....)))..))) | 45.9 | -15.3
83 | GTCGTAGGAAACTACGAC (((((((....))))))) | 63.3 | -43.6
84 | GCGAGGGGAAACCCTCAC (.(((((....))))).) | 45.2 | -13.7
85 | GGGGGGAAACCCCC (((((....))))) | 65.9 | -21.5
86 | GGTACACGAAAGTGAACC (((.(((....))).))) | 53.9 | -36.8
87 | GATCCCATACGGGATC ((((((....)))))) | 64.6 | -38.5
88 | GTTCTCGAAAGAGGGAAC ((((((....)))..))) | 31.4 | -17.6
89 | GCCATGCGAAAGCCTGGC ((((.((....)).)))) | 62.8 | -31.2
90 | GAGTCAGGAAACTGATTC ((.((((....)))).)) | 39.8 | -27.1
91 | GCAACGCGAAAGCGTCGC ((.((((....)))).)) | 64.7 | -22.2
92 | GGCCCGTCGAAAGACGCC (((..(((....)))))) | 37 | -8.97
